# The list is not random: actives were taken first. Their share in the collection is about 2%.
# GAA850 FXN act: frataxin GAA850 promoter activation | HEK293 lucGAA850 FXN promoter luciferase reporter, 24 h; percent of 10 µM SAHA response | 360,000 tested, 0.56% active | activation, % at 6 µM;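 active = activation above the average of all compounds screened plus 3 SD, cutoff fixed separately per campaign, cut at about 7.5% in these data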;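 also: 0% = DMSO wells and 100% = 10 µM SAHA wells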
# APJ agonist: APJ receptor agonism; CHO-K1 APJ PathHunter beta-arrestin, luminescence; 0% DMSO wells, 100% apelin; activation, % at 20 µM; 330,000 tested, 0.11% active; AID 2520;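 active = activation more than six SD over the plate average, tested at 20 µM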;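 also: 0% = DMSO alone and 100% = apelin-13 at 10 nM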
#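 Incubation: overnight seeding, 90 min compound at 25 °C, 1 h detection; test system: PathHunter CHO-K1 APJ (AGTRL-1) beta-arrestin reporter cells; amount: 1000 cells/well; doses: one dose, 20 µM compound, 1% DMSO; measured by: beta-gal luminescence; measure: agonist-driven arrestin binding to APJ; benchmarks: negative DMSO alone, positive Apelin-13 at 10 nM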
# CCR6 antag: antagonists of human CCR6 receptor. P51684. CHO-K1 CCR6 PathHunter beta-arrestin, luminescence, CCL20-stimulated. inhibition, % at 20 µM. 340,000 tested, 0.49% active. AID 493098;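 active = compounds whose inhibition of the agonist-driven luminescence signal at 20 µM reaches about 50%, limit read from the data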;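 also: cells stimulated with CCL20 at 14 nM final; plate controls were DMSO with CCL20 for no effect and DMSO without agonist for full effect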
# Target sequence (P51684 whole entry, looked up): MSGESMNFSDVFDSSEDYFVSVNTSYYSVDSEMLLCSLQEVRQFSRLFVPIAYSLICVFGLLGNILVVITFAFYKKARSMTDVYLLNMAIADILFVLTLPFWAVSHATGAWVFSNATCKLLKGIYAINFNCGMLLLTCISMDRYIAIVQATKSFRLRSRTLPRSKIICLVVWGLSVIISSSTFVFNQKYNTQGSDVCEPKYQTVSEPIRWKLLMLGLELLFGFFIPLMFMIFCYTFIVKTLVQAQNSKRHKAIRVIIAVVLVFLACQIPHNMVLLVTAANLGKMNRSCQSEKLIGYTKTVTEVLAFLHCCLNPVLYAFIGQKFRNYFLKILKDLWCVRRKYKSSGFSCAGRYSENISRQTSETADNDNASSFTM
# APJ antagonist: APJ receptor antagonism | AID 2521 | inhibition, % at 20 µM | 330,000 tested, 0.32% active | P35414 | CHO-K1 APJ beta-arrestin complementation, luminescence;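 active = inhibition above about 40% at 20 µM, limit read from the data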;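 also: cells challenged with 10 nM apelin-13 agonist together with compound; plate controls were apelin-13 plus DMSO wells for no effect and DMSO wells lacking apelin-13 for full effect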
# CXCR6 block: blocks human CXCR6 beta-arrestin recruitment. 360,000 tested, 0.36% active. CHO-K1 PathHunter CXCR6 beta-arrestin, luminescence. O00574. inhibition, % at 20 µM; in the data active = inhibition above about 34%, passing the limit was not always enough;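 also: antagonist mode with CXCL16 agonist at 10 nM final; 0% = 10 nM CXCL16 with DMSO and 100% = unstimulated wells without agonist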
# EBI2 block: blocks human EBI2 receptor beta-arrestin signaling; EBI2 beta-arrestin recruitment, luminescence, 7a,25-OHC stimulated; inhibition, % at 5 µM; 360,000 tested, 0.81% active; AID 651636; in the data active = inhibition above about 38%;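 also: enzyme fragment complementation signal reports receptor beta-arrestin coupling in cells; 0% = agonist plus DMSO wells and 100% = wells without agonist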
# EBI2 antag conf: confirmation of human EBI2 receptor antagonists | shares compounds with EBI2 block | EBI2 beta-arrestin luminescence, 7a,25-OHC antagonism | inhibition, % at 5 µM | 2,400 tested, 29% active | AID 651997;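 active = inhibition of at least 50%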
# EBI2 ag: EBI2 agonism counter-screen | shares compounds with EBI2 block | EBI2-expressing cells, agonist mode, luminescence, 60 min; 0% vehicle, 100% 7α,25-dihydroxycholesterol control | activation, % at 5 µM | 2,400 tested, under 10 active | AID 652000;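 active = activation of at least 50%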
# bGal cs: beta-galactosidase inhibition counter-screen | shares compounds with EBI2 block | purified beta-galactosidase, luminescent Galacton Star, 15 min | inhibition, % at 5 µM | 2,400 tested, 1% active;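 active = replicate-average signal at least 3 plate SD below neutral wells, shown as high inhibition, flagging enzyme-inhibiting false positives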;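 also: 0% = DMSO wells with enzyme and 100% = wells lacking enzyme; higher means stronger loss of beta-gal luminescence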
# * marks the source's active call; other numbers are inactive results; / = no result given.
SMILES,GAA850 FXN act,APJ agonist,CCR6 antag,APJ antagonist,CXCR6 block,EBI2 block,EBI2 antag conf,EBI2 ag,bGal cs
C/C(=N\Nc1nc2ccccc2[nH]1)c1cc2ccccc2o1,6,3,23,-3,4,16,/,/,/
O=C1C=C(c2cccc3c2sc2ccccc23)C[C@@H](c2ccc(Cl)cc2)C1,2,-2,11,-4,12,45*,34,1,4
Cc1ccc(NC(=O)CN2C(=O)N/C(=C\c3ccco3)C2=O)cc1,0,-4,2,16,0,-3,/,/,/
CSCCC(C(=O)NCc1ccccc1)n1c(-c2ccc3c(c2)CCO3)nc2ccccc21 (centres undefined),/,/,/,/,/,9,/,/,/
CCc1ccccc1NC(=O)C1=CN2CCS(=O)(=O)N=C2C=C1,0,0,17,0,4,-6,/,/,/
COc1cccc(-c2cc3nc(-c4ccccc4)cc(N4CCCC(O)C4)n3n2)c1 (centres undefined),0,-1,1,-7,-4,47*,23,0,-14
COc1ccc(OCC(=O)N2CCC3(CC2)CC(=O)c2ccccc2O3)cc1,1,-3,6,-45,5,77*,61*,1,6
Nc1c(C(=O)c2ccccc2)sc(Nc2ccccc2)c1S(=O)(=O)c1ccccc1,2,-3,32,-12,20,46*,50*,4,3
COc1ccc(-c2nc(N)ncc2-c2ccccc2OC)c(O)c1,2,-5,11,1,-6,46*,15,0,11
Cc1cc(C)c(C)c(C(=O)CSc2nnc(-c3ccc4[nH]c(C)c(C)c4c3)o2)c1C,-2,0,0,2,-5,52*,56*,2,-3
COc1ccc(OC)c(C2=Nn3c(nnc3-c3cccc(OC(C)C)c3)SC2)c1,1,-6,20,-8,18,46*,35,1,-2
CCN(CC)C(=O)C1=C(C)N(Cc2ccccc2)C(=O)C(CC(=O)NCC2CCCCC2)C1 (centres undefined),-2,/,/,/,3,-2,/,/,/
COCCCN1C(=O)c2ccc(C(=O)NCCc3ccccc3)cc2C1=O,6,-4,7,12,-13,3,/,/,/
CC(=O)Nc1ccc(SCC(=O)N2CCN(S(=O)(=O)c3ccccc3)CC2)cc1,1,-4,15,-94,3,5,/,/,/
Cc1ccc(C(C)C)c(OCCNC(=O)c2cncc(Br)c2)c1,3,-3,16,-29,-8,50*,27,-2,-4
CC(C)(C)CNC(=O)c1cccc2c1C(=O)c1ccc(N3CCCC3)cc1S2(=O)=O,-1,-1,-2,1,-5,54*,61*,1,-7
N#CCC(=N)N1CCN(c2ccc(Cl)cc2)CC1,0,-2,14,-11,-6,-2,/,/,/
CCCNC(=O)C1(C)CCN(Cc2ccc(-n3ccnc3)cc2)C1 (centres undefined),1,/,/,/,-1,-3,/,/,/
COc1cccc(N(C(=O)CNC(=O)c2ccco2)C(C(=O)NC2CCCC2)c2cccnc2)c1 (centres undefined),-2,1,-10,13,-9,-2,/,/,/
Cc1ccc(C(=O)N2CCC(C(=O)c3ccc(Cl)cc3)CC2)cc1,1,-2,5,4,5,61*,41,1,12
O=C(CCc1ccc(S(=O)(=O)N2CCOCC2)cc1)OCC(=O)c1ccccc1F,0,-2,6,0,1,-2,/,/,/
Cc1ccc(C(=O)NC(=S)Nc2cccc3nsnc23)cc1,3,-3,45,9,12,2,/,/,/
COc1ccc(OCc2nnc3n2N=C(c2ccc(OC)cc2)CS3)cc1,2,-2,10,7,1,22,/,/,/
c1ccc(COc2cccc(-c3cc4nc(NCCc5ccncc5)ccn4n3)c2)cc1,3,/,/,/,-6,47*,31,-1,-12
Cc1ccc(NC(=O)c2ccc(S(=O)(=O)N3CCC(C)CC3)cc2)cc1,0,-1,6,9,-3,53*,12,2,4
SMILES,GAA850 FXN act,APJ agonist,CCR6 antag,APJ antagonist,CXCR6 block,EBI2 block,EBI2 antag conf,EBI2 ag,bGal cs
Cc1cc(C)cc(NC(=O)Nc2ccc3c(c2)N(C)C(=O)CS3)c1,-2,1,-21,2,-12,38*,48,-1,-19
CSc1ccc(/C=C/C(=O)c2ccc(NC(=O)Cc3ccccc3)cc2)cc1,1,-2,2,2,2,92*,80*,1,7
O=C(CCc1nc2ccccc2c(=O)[nH]1)NNC(=O)COc1ccc(Br)cc1,0,-3,16,14,1,59*,39,0,-7
CCCn1cnc2c(sc3nc4c(cc32)CSC(C)(C)C4)c1=O,4,2,-6,-1,-5,4,/,/,/
O=C1C=C(c2ccc3ncccc3c2)C[C@@H](c2ccc(Cl)cc2)C1,0,-6,20,-1,10,87*,75*,-1,-8
O=C(c1cc2ccccc2o1)N1CCN(CCOc2ccccc2)CC1,-2,-4,10,-37,-4,56*,38,-1,-13
Cc1cccn2c(=O)nc(SCC(=O)c3ccccc3)nc12,2,9,12,-51,-4,0,/,/,/
O=C(N/N=C/c1ccccc1[N+](=O)[O-])c1cccs1,5,-3,7,-2,-4,-4,/,/,/
CCCCn1nnnc1C(CC)N1CCN(C/C=C/c2ccccc2)CC1 (centres undefined),/,/,/,/,1,16,/,/,/
CC(C)=CCC12Oc3cc(O)ccc3C1(O)Oc1cc(O)c([C@H]3C=C(C)CC(c4ccc(O)cc4O)[C@H]3C(=O)c3ccc(O)cc3O)c(O)c1C2=O (some centres undefined),/,0,19,-44,/,/,/,/,/
O=C(/C=C/c1ccc(Cl)cc1)NC1CC2CCC1C2 (centres undefined),2,-2,21,2,3,63*,24,-1,-9
